Results on one compound are retold here after ChEMBL document CHEMBL4619807, “Exploration of Alternative Scaffolds for P2Y14 Receptor Antagonists Containing a Biaryl Core” (J Med Chem, 2020).

Data set [1] concerns the target T1, P2Y purinoceptor 14 (Homo sapiens, UniProt Q15391).
T1 sequence (Q15391 whole entry): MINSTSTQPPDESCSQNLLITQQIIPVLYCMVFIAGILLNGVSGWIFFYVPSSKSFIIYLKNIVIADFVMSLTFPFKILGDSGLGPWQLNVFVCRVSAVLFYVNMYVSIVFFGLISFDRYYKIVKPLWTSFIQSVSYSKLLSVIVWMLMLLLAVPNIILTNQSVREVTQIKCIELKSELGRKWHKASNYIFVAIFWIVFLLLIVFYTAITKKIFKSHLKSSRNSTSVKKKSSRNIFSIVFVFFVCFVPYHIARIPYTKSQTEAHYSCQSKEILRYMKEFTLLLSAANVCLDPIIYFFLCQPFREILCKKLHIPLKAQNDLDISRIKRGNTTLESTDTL
Kind of data set: cell-based.

Data set [2] is described as follows: Half life in rat at 1 mg/kg, ip. It counts as ADME, organism-based. The following applies: in vivo.
The nature of data set [3]: Tmax in rat at 10 mg/kg, ip. Type of data set: ADME, organism-based. The settings on record: in vivo. In a few lines: (§1)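 Rats dosed intraperitoneally at 1, 3 and 10 mg/kg and intravenously at 0.5 mg/kg. Solubilizing vehicle was aqueous DMSO. Plasma concentrations followed over time up to 12 h. Bioavailability derived from ip exposure relative to the iv dose.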
Data set [4] can be described thus: Aqueous solubility at pH 7.4 by pION method. The settings on record: aqueous, read-out: solubility. Type of data set: physicochemical. The method, boiled down: (§2)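 Equilibrium aqueous solubility measured by the pION method at pH 4.0 and at pH 7.4, in μg/mL; mean ± SD.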
Data set [5] can be described thus: Half life in human liver microsomes. Type of data set: ADME, Microsome. On the technique in general: Liver microsomes are a subcellular fraction often used to study metabolism.
Data set [6] can be described thus: Half life in mouse liver microsomes. Type of data set: ADME, Microsome.
Data set [7] can be described thus: Cmax in rat at 10 mg/kg, ip after 3 to 4 hrs. The settings on record: in vivo. It counts as ADME, organism-based. Also on record: dose 10 mg/kg, route intraperitoneal. The method, boiled down:
as §1

The subject of another data set is Mus musculus. The data set is described as follows: Antiasthmatic activity in Aspergillus oryzae protease-mediated C57BL/6J mouse model of allergic asthma assessed as reduction in eosinophil infiltration in bronchoalveolar lavage fluid at 10 mg/kg, ip dosed 30 mins before OVA aerosol challenge and measured 2 days post-challenge by cell differential count assay. It counts as functional, organism-based.

For data set [8], the target named is T2, P2Y purinoceptor 14 (Mus musculus, UniProt Q9ESG6).
T2 sequence (Q9ESG6 whole entry): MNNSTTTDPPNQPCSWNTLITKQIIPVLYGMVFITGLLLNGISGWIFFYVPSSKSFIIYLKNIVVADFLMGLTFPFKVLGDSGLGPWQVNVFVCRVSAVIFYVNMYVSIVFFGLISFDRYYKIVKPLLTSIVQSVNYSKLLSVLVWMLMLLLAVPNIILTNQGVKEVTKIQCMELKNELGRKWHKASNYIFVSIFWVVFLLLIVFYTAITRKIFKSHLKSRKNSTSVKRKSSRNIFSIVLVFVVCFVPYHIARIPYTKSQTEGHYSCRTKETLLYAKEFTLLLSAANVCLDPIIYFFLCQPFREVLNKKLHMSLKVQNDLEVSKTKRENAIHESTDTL
Kind of data set: Inhibition of MRS4174 binding to mouse P2Y14R expressed in HEK293 cells pre-incubated for 30 mins before MRS4174 addition and further incubated for 30 mins by flow cytomtery based competitive fluorescence assay. Type of data set: cell-based. The method, boiled down:
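Competitive whole-cell binding in HEK293 cells stably expressing N-terminally HA-tagged mouse P2Y14R, grown in a 24-well plate to 80–90% confluency. Antagonist given at 1 nM–100 μM in serum-containing EMEM for 30 min at 37 °C, then tracer added at 20 nM final for 30 min.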

Data set [9] in a line: Half life in rat at 0.5 mg/kg, iv. The following applies: in vivo. It counts as ADME, organism-based.
Data set [10] can be described thus: Stability in mouse plasma assessed as compound remaining level at 120 mins. It counts as ADME, cell-free. The following applies: 2 h.
Data set [11] can be described thus: Lipophilicity, change in Constant K of the compound by RP-HPLC analysis relative to PPTN. It counts as physicochemical. The method, boiled down: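 Lipophilicity taken from reversed-phase HPLC retention time on a C18 column. Elution used a 20 min gradient of 10 to 100% acetonitrile in 10 mM triethylammonium acetate. Reported as Δk against the reference antagonist.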

The nature of data set [12]: Aqueous solubility at pH 4 by pION method. The following applies: aqueous, read-out: solubility. It counts as physicochemical. In a few lines: as §2
Data set [13] in a line: Plasma concentration in rat at 1 mg/kg, ip after 2 hrs. It counts as ADME, organism-based. The method, boiled down:
as §1

Data set [14] concerns the target T1, P2Y purinoceptor 14. Kind of data set: cell-based. The source holds these as a separate data set.
Data set [15] is described as follows: Bioavailability in rat at 1 to 10 mg/kg, ip. Type of data set: ADME, organism-based. The settings on record: in vivo. The method, boiled down:
as §1

In data set [16] the target is T1, P2Y purinoceptor 14. Kind of data set: cell-based. The source holds these as a separate data set.
Data set [17] in a line: Solubility in 10% DMSO in water. Type of data set: physicochemical. The following applies: buffer. In a few lines:
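Compound dissolved in DMSO without basification, then diluted with water to 10% DMSO at 1 mg/mL. Solubility was judged by the absence of precipitation on dilution.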

Data set [18] can be described thus: Half life in rat liver microsomes. Type of data set: ADME, Microsome.
The test system of a further data set is HepG2. The data set is described as follows: Toxicity in human HepG2 cells. Type of data set: cell-based.
Data set [19] in a line: Plasma concentration in rat at 1 mg/kg, ip after 4 hrs. Type of data set: ADME, organism-based. In a few lines: as §1
Data set [20] is described as follows: Drug level in rat at 10 mg/kg, ip after 12 hrs. It counts as ADME, organism-based. The following applies: in vivo. In a few lines:
as §1

A short description of data set [21]: Stability in human plasma assessed as compound remaining level at 120 mins. It counts as ADME, cell-free. The settings on record: 2 h.

Values after ≈ are worked out from the molar mass of the structure shown. Active and inactive are the calls of the source. The calls are words filed in the database; no cut-off is given here.

One may read the IC50 as the concentration that inhibits the measured activity by half. Lower therefore signals greater potency in that assay. In general, half-life refers to the time in which the quantity being followed falls by half. The Tmax is the time at which the peak concentration occurs. Usually solubility stands for how much of the substance goes into solution per volume. The Cmax is the highest concentration seen after dosing. The term bioavailability denotes the share of a dose that reaches the circulation, judged against a reference dose that is usually intravenous. Low readings indicate poor availability, high ones good availability. Regarding `O=C(O)c1cc(-c2ccc(C34CCN(CC3)CC4)cc2)c2ccc(-c3ccc(C(F)(F)F)cc3)cc2c1`, the IC50 on P2Y purinoceptor 14 [1] is 84.5 nM; on P2Y purinoceptor 14 [8] it was 21.4 nM; on P2Y purinoceptor 14 [14] it was 38.1 nM; against P2Y purinoceptor 14 [16], 57 nM; in the data set on HepG2, greater than 20000 nM. Moreover, the half-life in data set [2] is 5.1 h; in data set [9], 3.46 h. In addition, the Tmax in data set [3] lay in the range of 3 to 4 h. Moreover, the solubility in data set [4] is 0.44 to 0.55 µg/mL (≈ 0.877 to 1.1 µM); in [12], 1.5 to 14.3 µg/mL (≈ 2.99 to 28.5 µM); in data set [17] it was 1000 µg/mL (≈ 1990 µM). The t1/2 was greater than 4 h in [5], 1.12 h in [6] and 1.33 h in data set [18]. Moreover, the highest level in data set [7] (Cmax) was 900 ng/mL. The result in the data set on Mus musculus was Active. In addition, the Stability in data set [10] and in [21] was 100% each time. The “fold change (FC)” value in data set [11] amounted to 1.24. The compound further displayed a concentration at 2 h in data set [13] of 165 nM. The bioavailability in [15] was 100%. Also, the concentration at 4 h in data set [19] was 292 nM. Moreover, the Drug uptake in data set [20] lay within 200 to 400 ng/kg.
